A selection follows.
PGC1a acetyl up = raises PGC1a acetylation signal in U2OS cells | U2OS PGC1a acetylation AlphaScreen, overnight | activation, % at 15.6 µM | hit rate 0.21% among 350,000 | AID 651723;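 active means every replicate reaching activation of at least 50%, whatever the mean replicate activation; inconclusive means replicates that disagree or another doubt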;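 further: hits raise the AlphaScreen acetylation signal above neutral controls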
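detection = AlphaScreen lysate read | assay system = U2OS cells expressing flag-PGC1a plus GCN5 | input = 7000 cells/well | dosing = one concentration | times = compound overnight at 37 °C, each detection step 1 h RT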
G6PC hep suppr = hepatocyte G6PC expression change via PGC-1a acetylation activation; shares compounds with PGC1a acetyl up; primary mouse hepatocytes, G6PC mRNA qPCR, forskolin; G6PC suppression (normalized activity, % of positive control; higher = more suppression), % at 26 µM; 240 tested, under 10 active;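 active means dose curves showing G6PC suppression whose half-maximal dose is at most twice the top valid dose; inconclusive means flat curves with moderate negative activity, or unreliable fits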;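 further: G6PC expression relative to GAPDH housekeeping gene as delta delta Ct; 0% = median of neutral control wells and 100% = median of positive control wells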
Hep PCK1 suppr = PGC-1a acetylation activator altering hepatocyte PCK1 expression; 230 tested, under 10 active; PCK1 expression decrease, unspecified at 26 µM; shares compounds with PGC1a acetyl up; primary mouse hepatocytes, PCK1 mRNA qPCR, forskolin-stimulated;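 active means compounds lowering PCK1 expression whose fitted half-maximal concentration is at most twice the top tested dose; inconclusive means flat fit with moderate opposite-direction effect, or poor fit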;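 further: values are delta delta Ct of PCK1 relative to GAPDH; higher delta delta Ct means lower PCK1 expression so positive values indicate hits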
PGC1a hep suppr = PGC-1a acetylation activator altering hepatocyte PGC-1a expression. max activity (PGC-1a expression decrease), %. primary mouse hepatocytes, PGC-1a mRNA qPCR, forskolin; top dose 26 µM. shares compounds with PGC1a acetyl up. 240 tested, under 10 active;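 active means compound lowering PGC-1a expression with fitted half-maximal concentration at most twice its top tested dose; inconclusive means flat curve with moderate opposite-direction effect, or poor fit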;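 further: 0% = neutral control wells median and 100% = positive control wells median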
* hit, by the source's call; i = inactive; u = inconclusive; x = no result shown; [ ] = dose if it differs, or a comment.

SMILES	PGC1a acetyl up	G6PC hep suppr	Hep PCK1 suppr	PGC1a hep suppr
O=C(NC1CCCCC1)c1cccnc1C(=O)O	-51	40	13	69
CN1CCN(c2ccc(CNC(=O)c3ccc(-c4ccnn4C)c4ccoc34)cc2)CC1	u	x	u	229
O=S(=O)(c1cccc(F)c1)N1CCN(Cc2cc3c(cc2Br)OCCO3)CC1	108*	1	53	112
C[C@H](CO)N1C[C@H](C)[C@@H](CN(C)C(=O)C2CCCCC2)Oc2cc(C#Cc3ccncc3)ccc2S1(=O)=O	-4	x	x	x
Cc1ccc(S(=O)(=O)Nc2ccccc2C(=O)NCc2cccnc2)cc1	-91	x	x	x
CC(=O)Nc1ccc(Nc2ncnc3c2cnn3-c2ccc(C)cc2C)cc1	131*	-73	x	130
CCCc1ccc(C(O)c2ncc(-c3cccc(F)c3)[nH]2)cc1 (stereo not drawn)	-43	x	x	x
O=C(NN1c2ccccc2CCc2ccccc21)c1ccccc1Br	u	168	102	88
Cc1ccc(C(=O)N2CCN(c3ccc(NC(=O)c4ccc(Br)o4)cc3)CC2)cc1	u	-37	-21	63
COc1ccc(OC)c(Nc2ccc(C(=O)O)cc2[N+](=O)[O-])c1	-42	x	x	x
CCC(=O)NC1(Cc2ccc(O)cc2)CCCCC1	-44	x	x	x
C[C@@H]1CN([C@H](C)CO)C(=O)c2cc(NS(=O)(=O)c3cccs3)ccc2O[C@@H]1CN(C)S(=O)(=O)c1ccc(F)cc1	-43	x	x	x
CCC1NC(=S)N(C2CCCCC2)C1=O (stereo not drawn)	-55	x	x	x
O=C(NCc1cccs1)c1ccc(Cl)c(S(=O)(=O)N2CCCC2)c1	u	129	x	u
CC(C)n1c(N2CCN(CC(=O)NCc3cccs3)CC2)nc2ccccc21	x	35	26	68
COc1ccc(-c2c(-c3cc(OC)cc(OC)c3)n(C)c3ccc(-c4cnc(N)nc4)cc23)cc1	u	998	516	63
O=S(=O)(NCCSc1ccc(Cl)cc1)c1ccc(F)cc1	-40	x	x	x
N#C[C@H]1[C@H](c2ccc(C#CC3CCCC3)cc2)[C@H](CO)N1C(=O)Cc1ccccn1	-59	x	x	x
Cc1ccc(CN(CC(O)COc2cccc3[nH]cc(C)c23)C(C)(C)C)cc1 (stereo not drawn)	90*	469	301	165
O=C(Cc1ccccn1)NCC[C@H]1CC[C@@H](NC(=O)Nc2ccc(C(F)(F)F)cc2)[C@@H](CO)O1	-102	x	x	x
CCCNC(=O)c1ccc(COc2ccc(Cl)cc2)o1	-48	x	x	x
O=C(/C=C/c1cccnc1)/C=C/c1cccnc1	-81	x	x	x
Clc1ccc(-c2csc(N3CCSCC3)n2)cc1	-45	-18	-17	29
COc1ccc(C(c2nnnn2C2CCCC2)N2CCC(C)CC2)c(OC)c1 (stereo not drawn)	100*	100	137	134
O=C(Cc1csc(N2CCOCC2)n1)N/N=C/c1cccc(O)c1	-56	x	x	x
SMILES	PGC1a acetyl up	G6PC hep suppr	Hep PCK1 suppr	PGC1a hep suppr
C=CCN(c1ccc(C(=O)Nc2ccc3c(c2)OCO3)cc1)S(C)(=O)=O	-93	x	x	x
Cc1[nH]c2ccc(C(C)C)cc2c1CC(=O)O	-76	x	x	x
Cc1c(/C(O)=C2\C(=O)C(=O)N(CCCN(C)C)C2c2ccccc2)cnn1-c1ccccc1 (stereo not drawn)	-82	x	x	x
Cc1ccccc1NC(=O)CC1c2ccccc2CC(C)(C)N1C (stereo not drawn)	-83	x	x	x
CC(=O)c1ccc(N2CCN(C(=O)C(=O)c3c(C)[nH]c4ccccc34)CC2)cc1	66*	-37	-14	-14
COCCNC(=O)c1ccc(C)cc1C	-44	x	x	x
Cc1ccc(/C=C2/CNC/C(=C/c3ccc(C)cc3)C2=O)cc1	-74	x	x	x
O=C(c1ccccc1Nc1ccc(SC(F)F)cc1)N1CCCCCC1	53*	-38	11	84
COc1ccc(NC(=O)N[C@H]2CC[C@H](CCn3cc(-c4ccccc4F)nn3)O[C@@H]2CO)cc1	-69	x	x	x
CC1=NN(c2ccc(C)c(C)c2)C(=O)/C1=C\C=C\c1ccc([N+](=O)[O-])o1	-59	x	x	x
Cc1ccc(-n2cccn2)c(CN2CCCC(C(=O)c3sccc3C)C2)c1 (stereo not drawn)	68*	x	x	u
CC(C)NC(=O)N(C)C[C@H]1OCc2cnnn2CCCC(=O)N([C@@H](C)CO)C[C@H]1C	-42	x	x	x
OC(c1cc(-c2ccc(Cl)cc2)nc2ccccc12)C1CCCCN1 (stereo not drawn)	u	213	45	37
O=C(Nc1ccc(F)cc1)N1CCN(c2nc3ccccc3s2)CC1	u	-42	u	42
CCCCn1c(CN(Cc2ccccc2)Cc2ccccc2)nc2c1c(=O)n(C)c(=O)n2C	u	0	193	67
COc1ccc(S(=O)(=O)N(C)CC(=O)Nc2cccc(C(C)=O)c2)cc1Cl	u	17	13	u
Cc1ccc(S(=O)(=O)N2CCN(C(=O)N3CCOCC3)CC2)cc1C	-42	x	x	x
c1coc(CN(Cc2cccs2)Cc2nnnn2C2CCCCC2)c1	u	-10	70	u
CC(C)c1ccc(/C=N/n2nnnc2Nc2ccccc2)cc1	-46	x	x	x
CCn1c(C)c(C)c2cc(C(=O)NCCN3CCOCC3)ccc21	-46	x	x	x
Cc1ccc(-c2cc(C(=O)NCC3CCCO3)c3ccccc3n2)cc1C (stereo not drawn)	-46	x	x	x
CC(=O)c1c(C)oc2ccc(N(C(C)=O)S(=O)(=O)c3ccc(Cl)c([N+](=O)[O-])c3)cc12	-61	x	x	x
COc1ccc(S(=O)(=O)NNC(=O)c2csc(-n3nc(C)cc3C(F)(F)F)n2)cc1	-54	29	-10	122
O=C(CCSc1nnc(-c2ccc(O)cc2)o1)N1CCOCC1	-46	x	x	x
O=C(OCc1ccccc1)N1CCC2CC1c1cc(-c3ccc(F)cc3)ccc12 (stereo not drawn)	-63	x	x	x
Cc1ccc(S(=O)(=O)N(Cc2ccc(F)cc2)Cc2ccco2)cc1	71*	0	31	u
Cc1c(C(=O)NCCSCc2c(F)cccc2Cl)cnn1-c1ccc(Cl)cc1	u	-15	-13	-22
O=C(CSc1nnc(-c2ccccc2)n1-c1ccc(Cl)cc1)N/N=C/c1ccccc1C(=O)O	-45	x	x	x
CCOc1ccc(S(N)(=O)=O)cc1-c1nc2c(C(C)(C)C)nn(C)c2c(=O)[nH]1	-50	x	x	x

Assay outcomes as filed in PubChem BioAssay.
